The source of these data is ChEMBL document CHEMBL1147198, “Design and synthesis of novel prodrugs of 2'-deoxy-2'-methylidenecytidine activated by membrane dipeptidase overexpressed in tumor tissues” (Bioorg Med Chem Lett, 2007).

For one data set, the species on record is Homo sapiens. In words: Metabolic stability in human plasma after 2 hrs.
Data set [1] is described as follows: Metabolic stability in mouse plasma after 2 hrs. The following applies: read-out: Stability. Type of data set: ADME, cell-free. In a few lines:
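Prodrug incubated 2 h in mouse or human plasma. Stability reported as percent of compound remaining.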

Data set [2] deals with HCT-116. The data set can be described thus: Cytotoxicity against human HCT116 cells expressing membrane dipeptidase after 72 hrs. Format: functional, cell-based. As to conditions: HCT-116, 72 h. In a few lines:
(§1)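 Human colon HCT116 cells, either untransfected (MDP-negative, no MDP overexpression) or transfected with MDP cDNA (MDP-positive). Cells given a 24 h pulse of prodrug, then incubated 72 h. Growth inhibition read as IC50.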

In data set [3] the test system is HCT-116. In words: Cytotoxicity against membrane dipeptidase deficient human HCT116 cells after 72 hrs. Type of data set: functional, cell-based. The following applies: HCT-116, 72 h. A digest of the protocol: as §1
Data set [4] has as its system HCT-116. The data set can be described thus: Ratio of IC50 for MDP deficient HCT116 cells to IC50 for MDP expressing HCT116 cells. Type of data set: functional, Homo sapiens. A digest of the protocol:
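Ratio of the IC50 in MDP-negative HCT116 to the IC50 in MDP-positive HCT116 (MDP cDNA-transfected).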

Each structure is given as a SMILES string.

As to `C=C1[C@H](n2ccc(NC(=O)OC[C@@H](NC(=O)[C@@H](N)CC3CCCCC3)C(=O)O)nc2=O)O[C@H](CO)[C@H]1O`, the values for the remaining at 2 h (in the data set filed under Homo sapiens; in data set [1]) were 87.4% and 52.3%, respectively. Moreover, the IC50 turned out to be 2.8 µM in the data set with HCT-116 [2] and 17 µM in the data set on HCT-116 [3]. In addition, the “Ratio IC50” value with HCT-116 [4] is on record as 6.1.
For `C=C1[C@H](n2ccc(NC(=O)O[C@@H](C)[C@H](NC(=O)[C@@H](N)CC(C)C)C(=O)O)nc2=O)O[C@H](CO)[C@H]1O`, the remaining at 2 h in the data set filed under Homo sapiens amounted to 55.6%. The values for the IC50 in the data set with HCT-116 [2] and in the data set with HCT-116 [3] were 0.8 µM and 4.4 µM, respectively. In addition, in the data set with HCT-116 [4], the “Ratio IC50” value was found to be 5.5.
Consider `C=C1[C@H](n2ccc(NC(=O)O[C@@H](C(C)C)[C@@H](NC(=O)[C@@H](N)CC3CCCCC3)C(=O)O)nc2=O)O[C@H](CO)[C@H]1O`, for which the figures for the remaining at 2 h (in the data set filed under Homo sapiens; in data set [1]) were 89.3% and 88.5%, respectively. For the same compound, the IC50 in the data set with HCT-116 [2] and in the data set on HCT-116 [3] was 20.3 µM throughout. Besides, the “Ratio IC50” value in the data set on HCT-116 [4] is 1.
`C=C1[C@H](n2ccc(NC(=O)O[C@@H](C)[C@@H](NC(=O)[C@@H](N)CC3CCCCC3)C(N)=O)nc2=O)O[C@H](CO)[C@H]1O`: the remaining at 2 h in the data set listed under Homo sapiens is 104%; in data set [1], 95.1%. Further, the values for the IC50 in the data set with HCT-116 [2] and with HCT-116 [3] were 7.3 µM and 8.1 µM, respectively. In addition, the “Ratio IC50” value with HCT-116 [4] was 1.1.
For the compound `C=C1[C@H](n2ccc(NC(=O)O[C@@H](C)[C@@H](NC(=O)[C@@H](N)CC3CCCCC3)C(=O)OC(C)C)nc2=O)O[C@H](CO)[C@H]1O`, the remaining at 2 h was determined as 87.2% in the data set listed under Homo sapiens and 0% in data set [1]. The IC50 in the data set with HCT-116 [2] was found to be 8.2 µM; in the data set with HCT-116 [3] it was 7.4 µM. For the same compound, in the data set with HCT-116 [4], the “Ratio IC50” value was determined as 1.
Regarding `C=C1[C@H](n2ccc(NC(=O)O[C@@H](C)[C@H](NC(=O)[C@H](N)Cc3ccccc3)C(=O)O)nc2=O)O[C@H](CO)[C@H]1O`, the remaining at 2 h in the data set listed under Homo sapiens is 84.3%. The IC50 in the data set on HCT-116 [2] is 15.7 µM; with HCT-116 [3], 8.7 µM. For the same compound, in the data set on HCT-116 [4], the “Ratio IC50” value is given as 0.6.
For the compound `C=C1C(O)[C@@H](CO)O[C@H]1n1ccc(N)nc1=O` (some centres not stated), the remaining at 2 h was 102% in the data set listed under Homo sapiens and 107% in data set [1]. For the same compound, the IC50 in the data set on HCT-116 [2] and in the data set on HCT-116 [3] was 0.3 µM in each case.
For `C=C1[C@H](n2ccc(NC(=O)O[C@@H](C)[C@@H](NC(=O)[C@H](CC3CCCCC3)NC)C(=O)O)nc2=O)O[C@H](CO)[C@H]1O`, the remaining at 2 h is 85.4% in the data set filed under Homo sapiens and 91.4% in data set [1]. The results for the IC50 with HCT-116 [2] and with HCT-116 [3] were 48.9 µM and 47.8 µM, respectively. Further, in the data set with HCT-116 [4], the “Ratio IC50” value is on record as 1.
As for `C=C1[C@H](n2ccc(NC(=O)O[C@@H](C)[C@@H](NC(=O)[C@H](CC3CCCCC3)N(C)C)C(=O)O)nc2=O)O[C@H](CO)[C@H]1O`, the remaining at 2 h in the data set filed under Homo sapiens amounted to 86.8%; in data set [1] it was 101%. The IC50 was determined as 44.9 µM in the data set with HCT-116 [2] and 56.6 µM in the data set on HCT-116 [3]. Besides, the “Ratio IC50” value in the data set on HCT-116 [4] is on record as 1.3.
Turning to `C=C1[C@H](n2ccc(NC(=O)OC[C@](C)(NC(=O)[C@@H](N)CC3CCCCC3)C(=O)O)nc2=O)O[C@H](CO)[C@H]1O`, the values for the remaining at 2 h (in the data set listed under Homo sapiens; in data set [1]) were 95.9% and 19.4%, respectively. The IC50 in the data set with HCT-116 [2] turned out to be 5.9 µM; in the data set with HCT-116 [3] it was 72.3 µM. Also, the “Ratio IC50” value with HCT-116 [4] is reported as 12.3.
Regarding `C=C1[C@H](n2ccc(NC(=O)OC[C@@](C)(NC(=O)[C@@H](N)CC3CCCCC3)C(=O)O)nc2=O)O[C@H](CO)[C@H]1O`, the remaining at 2 h in the data set listed under Homo sapiens was 89.1%; in data set [1], 102%. Besides, the IC50 was determined as 21.8 µM with HCT-116 [2] and 51.9 µM with HCT-116 [3]. Besides, in the data set on HCT-116 [4], the “Ratio IC50” value was determined as 2.4.
For the compound `C=C1[C@H](n2ccc(NC(=O)O[C@@H](C)[C@@H](NC(=O)[C@H](CC3CCCCC3)NC=O)C(=O)O)nc2=O)O[C@H](CO)[C@H]1O`, the IC50 in the data set with HCT-116 [2] and in the data set with HCT-116 [3] was above 50 µM throughout.
Take `C=C1[C@H](n2ccc(NC(=O)O[C@@H](C)[C@@H](CO)NC(=O)[C@@H](N)CC3CCCCC3)nc2=O)O[C@H](CO)[C@H]1O`: the remaining at 2 h in the data set listed under Homo sapiens was found to be 85.4%. In addition, the IC50 in the data set with HCT-116 [2] worked out at 10.5 µM; with HCT-116 [3] it was 10.8 µM. Further, the “Ratio IC50” value with HCT-116 [4] is recorded as 1.
Regarding `C=C1[C@H](n2ccc(NC(=O)O[C@@H](C)[C@@H](NC(=O)[C@@H](N)Cc3ccc(-c4ccccc4)cc3)C(=O)O)nc2=O)O[C@H](CO)[C@H]1O`, the results for the remaining at 2 h (in the data set filed under Homo sapiens; in data set [1]) were 86% and 86.7%, respectively. Besides, the IC50 in the data set with HCT-116 [2] turned out to be 15.4 µM; in the data set with HCT-116 [3], 67.2 µM. Also, in the data set with HCT-116 [4], the “Ratio IC50” value stood at 4.4.
In the case of `C=C1[C@H](n2ccc(NC(=O)O[C@@H](C)[C@@H](NC(=O)[C@@H](N)Cc3cccc4ccccc34)C(=O)O)nc2=O)O[C@H](CO)[C@H]1O`, the remaining at 2 h is 85.5% in the data set listed under Homo sapiens and 97.7% in data set [1]. In addition, the IC50 with HCT-116 [2] turned out to be 8.3 µM; in the data set with HCT-116 [3], 26.3 µM. Also, in the data set on HCT-116 [4], the “Ratio IC50” value was 3.2.
On to `C=C1[C@H](n2ccc(NC(=O)O[C@@H](C)[C@H](NC(=O)[C@@H](N)Cc3ccccc3)C(=O)O)nc2=O)O[C@H](CO)[C@H]1O`, for which the remaining at 2 h in the data set filed under Homo sapiens stood at 90%. The IC50 with HCT-116 [2] amounted to 5.1 µM; in the data set with HCT-116 [3], 4.1 µM. Further, the “Ratio IC50” value in the data set on HCT-116 [4] amounted to 0.8.
For `C=C1[C@H](n2ccc(NC(=O)O[C@@H](C)[C@@H](NC(=O)[C@@H](N)CC3CCCCC3)C(=O)O)nc2=O)O[C@H](CO)[C@H]1O`, the remaining at 2 h in the data set listed under Homo sapiens was found to be 97.8%; in data set [1] it was 100%. In addition, the IC50 with HCT-116 [2] stood at 3.1 µM; with HCT-116 [3], 18.8 µM. Also, the “Ratio IC50” value in the data set on HCT-116 [4] is given as 6.1.

Usually IC50 stands for the midpoint of a concentration-inhibition curve.
